# Measurements as given in ChEMBL document CHEMBL2311435, “Development of 18F-labeled picolinamide probes for PET imaging of malignant melanoma” (J Med Chem, 2013).
# Key:
# Pancreas = test: Biodistribution in pancreas of C57BL/6 mouse xenografted with mouse B16F10 cells at 3.7 MBq, iv after 1 hr by gamma-scintillation counting analysis; type: ADME, organism-based, B16-F10; details: in vivo
# In short: (§1)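 1.0 × 10^6 B16F10 cells in PBS injected subcutaneously into the right shoulder of C57BL/6 mice, grown to 0.5 cm (~10 day). Tail-vein injection of about 3.7 MBq (100 μCi) 18F probe in PBS (0.1 M, pH 7.4). Killed at 1.0 or 2.0 h p.i. (n = 4 per group). Tissues excised, weighed and gamma-counted; uptake expressed as %ID/g, mean ± SD.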
# Spleen = test: Biodistribution in spleen of C57BL/6 mouse xenografted with mouse B16F10 cells at 3.7 MBq, iv after 1 hr by gamma-scintillation counting analysis; type: ADME, organism-based, B16-F10; details: in vivo; in short: as §1
# Stomach = test: Biodistribution in stomach of C57BL/6 mouse xenografted with mouse B16F10 cells at 3.7 MBq, iv after 1 hr by gamma-scintillation counting analysis; type: ADME, organism-based, B16-F10; details: in vivo; in short: as §1
# Brain = test: Biodistribution in brain of C57BL/6 mouse xenografted with mouse B16F10 cells at 3.7 MBq, iv after 1 hr by gamma-scintillation counting analysis; type: ADME, organism-based, B16-F10; details: in vivo; in short: as §1
# Nucleic Acid [1] = test: Ratio of drug uptake in tumor to blood of C57BL/6 mouse xenografted with mouse B16F10 cells at 3.7 MBq, iv after 1 hr by gamma-scintillation counting analysis; type: ADME, organism-based, B16-F10; details: tumour
# In short: (§2)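 Same subcutaneous B16F10 model and tail-vein dose of about 3.7 MBq (100 μCi), n = 4 per group. Dissection at 1 or 2 h p.i. Gamma-counter %ID/g of tumor divided by that of blood, lung, liver or muscle, given as mean ± SD.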
# Liver = test: Biodistribution in liver of C57BL/6 mouse xenografted with mouse B16F10 cells at 3.7 MBq, iv after 1 hr by gamma-scintillation counting analysis; type: ADME, organism-based, B16-F10; details: in vivo; in short: as §1
# [2] = Drug uptake in tumor of C57BL/6 mouse xenografted with mouse B16F10 cells at 3.7 MBq, iv after 1 hr by PET imaging analysis; type: ADME, organism-based, Neoplasm, B16-F10; details: in vivo
# In short: (§3)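 Static small-animal PET at 0.5, 1 and 2 h after tail-vein injection of ~3.7 MBq (100 μCi) into B16F10-bearing C57BL/6 mice (n = 4 per probe). Isoflurane anesthesia, 5% induction and 2% maintenance in O2. Decay-corrected images. ROI-derived %ID/g assumes 1 g/ml density, without attenuation correction. Mean ± SD.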
# Nucleic Acid [3] = test: Ratio of drug uptake in tumor to lungs of C57BL/6 mouse xenografted with mouse B16F10 cells at 3.7 MBq, iv after 2 hrs by gamma-scintillation counting analysis; type: ADME, organism-based, B16-F10; details: in vivo; in short: as §2
# Mus musculus [4] = test: Biodistribution in lungs of C57BL/6 mouse xenografted with mouse B16F10 cells at 3.7 MBq, iv after 2 hrs by gamma-scintillation counting analysis; type: ADME, organism-based, Lung, B16-F10; details: in vivo; in short: as §1
# Nucleic Acid [5] = test: Ratio of drug uptake in tumor to liver of C57BL/6 mouse xenografted with mouse B16F10 cells at 3.7 MBq, iv after 2 hrs by gamma-scintillation counting analysis; type: ADME, organism-based, B16-F10; details: in vivo; in short: as §2
# Muscle tissue = test: Biodistribution in muscle of C57BL/6 mouse xenografted with mouse B16F10 cells at 3.7 MBq, iv after 1 hr by gamma-scintillation counting analysis; type: ADME, organism-based, B16-F10; details: in vivo; in short: as §1
# Zone of skin = test: Biodistribution in skin of C57BL/6 mouse xenografted with mouse B16F10 cells at 3.7 MBq, iv after 2 hrs by gamma-scintillation counting analysis; type: ADME, organism-based, B16-F10; details: in vivo; in short: as §1
# Mus musculus [6] = test: Biodistribution in lungs of C57BL/6 mouse xenografted with mouse B16F10 cells at 3.7 MBq, iv after 1 hr by gamma-scintillation counting analysis; type: ADME, organism-based, Lung, B16-F10; details: in vivo; in short: as §1
# Heart = test: Biodistribution in heart of C57BL/6 mouse xenografted with mouse B16F10 cells at 3.7 MBq, iv after 2 hrs by gamma-scintillation counting analysis; type: ADME, organism-based, B16-F10; details: in vivo; in short: as §1
# Nucleic Acid [7] = test: Ratio of drug uptake in tumor to lungs of C57BL/6 mouse xenografted with mouse B16F10 cells at 3.7 MBq, iv after 1 hr by gamma-scintillation counting analysis; type: ADME, organism-based, B16-F10; details: in vivo; in short: as §2
# [8] = Drug uptake in tumor of C57BL/6 mouse xenografted with mouse B16F10 cells at 3.7 MBq, iv after 2 hrs by PET imaging analysis; type: ADME, organism-based, Neoplasm, B16-F10; details: in vivo; in short: as §3
# Kidney = test: Biodistribution in kidney of C57BL/6 mouse xenografted with mouse B16F10 cells at 3.7 MBq, iv after 1 hr by gamma-scintillation counting analysis; type: ADME, organism-based, B16-F10; details: in vivo; in short: as §1
# [9] = Drug uptake in tumor of C57BL/6 mouse xenografted with mouse B16F10 cells at 3.7 MBq, iv after 0.5 hrs by PET imaging analysis; type: ADME, organism-based, Neoplasm, B16-F10; details: in vivo; in short: as §3
# Nucleic Acid [10] = test: Ratio of drug uptake in tumor to muscle of C57BL/6 mouse xenografted with mouse B16F10 cells at 3.7 MBq, iv after 1 hr by gamma-scintillation counting analysis; type: ADME, organism-based, B16-F10; details: in vivo; in short: as §2
# Mus musculus [11] = test: Biodistribution in eye of C57BL/6 mouse xenografted with mouse B16F10 cells at 3.7 MBq, iv after 1 hr by gamma-scintillation counting analysis; type: ADME, organism-based, B16-F10; details: in vivo; in short: as §1
# Bone = test: Biodistribution in bone of C57BL/6 mouse xenografted with mouse B16F10 cells at 3.7 MBq, iv after 1 hr by gamma-scintillation counting analysis; type: ADME, organism-based, Bone element, B16-F10; details: in vivo; in short: as §1
structure (smiles),measurement,setting,value
CCN(CC)CCNC(=O)c1cc([18F])ccn1,Drug uptake,Pancreas,1.06 % ID/g
same,Drug uptake,Spleen,1.09 % ID/g
same,Drug uptake,Stomach,2.24 % ID/g
same,Drug uptake,Brain,0.49 % ID/g
same,Ratio,Nucleic Acid [1],28.32
same,Drug uptake,Liver,2.07 % ID/g
same,Drug uptake,[2],8.97 % ID/g
same,Ratio,Nucleic Acid [3],9.46
same,Drug uptake,Mus musculus [4],0.59 % ID/g
same,Ratio,Nucleic Acid [5],4.16
same,Drug uptake,Muscle tissue,0.6 % ID/g
same,Drug uptake,Zone of skin,0.63 % ID/g
same,Drug uptake,Mus musculus [6],0.88 % ID/g
same,Drug uptake,Heart,0.37 % ID/g
same,Ratio,Nucleic Acid [7],8.81
same,Drug uptake,[8],9.73 % ID/g
same,Drug uptake,Kidney,1.34 % ID/g
same,Drug uptake,[9],9.52 % ID/g
same,Ratio,Nucleic Acid [10],13.12
same,Drug uptake,Mus musculus [11],35.96 % ID/g
same,Drug uptake,Bone,11.29 % ID/g
